Activity calls are given as the source filed them. No cut-off for these calls is given here.

The text below walks through data of ChEMBL document CHEMBL4715843, “NO-releasing STAT3 inhibitors suppress BRAF-mutant melanoma growth” (Eur J Med Chem, 2020).

One assay concerns RPMI-8226. Kind of assay: Anticancer activity against human RPMI-8226 cells assessed as cell growth inhibition at 10 uM measured after 48 hrs by SRB assay relative to control. The assay is classed as functional. As to conditions: read-out: GI. Put shortly: (§1)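 NCI 60-cell-line screen. Cells in RPMI with 5% FBS were plated at 5,000–40,000 cells/well by doubling time and preincubated 24 h at 37 °C. Compound was added at a single 10 µM for 48 h, then cells were fixed with cold TCA (10% final) and stained with 0.4% SRB. Absorbance at 515 nm gave percent growth versus untreated control and time-zero cells.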

In the next assay the test system is HL-60(TB). The assay can be described thus: Anticancer activity against human HL-60(TB) cells assessed as cell growth inhibition at 10 uM measured after 48 hrs by SRB assay relative to control. The assay is classed as functional. As to conditions: read-out: GI. Put shortly:
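NCI 60-cell-line screen, single dose 10 µM, DMSO stock diluted in complete medium with gentamicin. Cells in RPMI with 5% FBS, plated at density set by doubling time, preincubated 24 h, then exposed 48 h at 37 °C, 5% CO2. TCA fixation, SRB staining, absorbance at 515 nm. Percent growth taken relative to untreated control and time-zero cell number.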
In general terms: In SRB staining, fixed cells bind dye roughly in proportion to their protein.

For the next assay, the system named is MOLT-4. Kind of assay: Anticancer activity against human MOLT-4 cells assessed as cell growth inhibition at 10 uM measured after 48 hrs by SRB assay relative to control. The assay is classed as functional. Conditions: read-out: GI. Put shortly: as §1
A further assay has as its system T47D. The assay can be described thus: Anticancer activity against human T47D cells assessed as cell growth inhibition at 10 uM measured after 48 hrs by SRB assay relative to control. Type of assay: functional. As to conditions: read-out: GI. The procedure, abridged: as §1
The subject of the next assay is CCRF-CEM. The assay can be described thus: Anticancer activity against human CCRF-CEM cells assessed as cell growth inhibition at 10 uM measured after 48 hrs by SRB assay relative to control. As to conditions: read-out: GI. Type of assay: functional. Put shortly:
as §1

The next assay relates to COLO 205. Kind of assay: Anticancer activity against human COLO 205 cells assessed as cell growth inhibition at 10 uM measured after 48 hrs by SRB assay. Type of assay: functional, cell-based. The procedure, abridged:
as §1

A further assay relates to A549. The assay can be described thus: Anticancer activity against human A549 cells assessed as cell growth inhibition at 10 uM measured after 48 hrs by SRB assay. The assay is classed as functional, cell-based. Put shortly:
as §1

In a further assay the test system is NCI-H522. Kind of assay: Anticancer activity against human NCI-H522 cells assessed as cell growth inhibition at 10 uM measured after 48 hrs by SRB assay. Type of assay: functional, cell-based. Put shortly:
as §1

The next assay relates to K562. Kind of assay: Anticancer activity against human K562 cells assessed as cell growth inhibition at 10 uM measured after 48 hrs by SRB assay relative to control. Type of assay: functional. As to conditions: read-out: GI. The procedure, abridged:
as §1

The target of assay [1] is T1, Signal transducer and activator of transcription 3 (Homo sapiens, UniProt P40763). Kind of assay: Inhibition of STAT3 phosphorylation at S727 residue in human SB-590885-sensitive 451Lu cells measured after 12 hrs by Western blot analysis. Conditions: dose 10-25 µM. The procedure, abridged:
(§2)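 451 Lu and MEL 1617 pairs, sensitive and resistant; resistant lines maintained in RPMI with 1 µM PLX4720. Treated with 10 and 25 µM for 12 h versus DMSO. Lysates (60 µg protein, 10% SDS-PAGE) immunoblotted for Ser727- and Tyr705-phospho-STAT3, total STAT3, total PAX3, with actin.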

In assay [2] the target is T1, Signal transducer and activator of transcription 3. Kind of assay: Inhibition of STAT3 phosphorylation at Y705 residue in human SB-590885-resistant 451Lu cells measured after 12 hrs by Western blot analysis. As to conditions: dose 10-25 µM. Put shortly: as §2
Assay [3] in a line: Drug metabolism in pH 7.4 phosphate buffer assessed as nitric oxide release at 100 uM measured after 2 hrs by Griess reagent based colorimetric method. Put shortly:
(§3)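 Compound at 100 µM was held at room temperature in pH 7.4 phosphate buffer with 5 mM DTT and 2% DMSO for 2 or 48 h. Griess reagent was added, and after 30 min absorbance was read at 548 nm. NO release (mol NO/mol compound) was derived from a sodium nitrite calibration curve.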
In general terms: Griess reagent forms a coloured azo dye with nitrite.

A short description of assay [4]: Drug metabolism in pH 7.4 phosphate buffer assessed as nitric oxide release at 100 uM measured after 48 hrs by Griess reagent based colorimetric method. Put shortly:
as §3

Assay [5] concerns the target T1, Signal transducer and activator of transcription 3. The assay can be described thus: Inhibition of STAT3 phosphorylation at Y705 residue in human SB-590885-sensitive MEL1617 cells at 10 to 25 uM measured after 12 hrs by Western blot analysis. Type of assay: cell-based. Conditions: dose 10-25 µM. The procedure, abridged:
as §2

Assay [6] shares this target. The assay can be described thus: Inhibition of STAT3 phosphorylation at S727 residue in human SB-590885-resistant 451Lu cells measured after 12 hrs by Western blot analysis. As to conditions: dose 10-25 µM. Put shortly: as §2
On the technique in general: Immunoblotting shows a protein as a band on a membrane.

The target is the same in assay [7]. Kind of assay: Inhibition of STAT3 in human SB-590885-resistant MEL1617 cells assessed as reduction in PAX3 expression at 10 to 25 uM measured after 12 hrs by Western blot analysis. The assay is classed as cell-based. As to conditions: dose 10-25 µM. Put shortly:
as §2

The target is the same in assay [8]. Kind of assay: Inhibition of STAT3 phosphorylation at Y705 residue in human SB-590885-resistant MEL1617 cells at 10 to 25 uM measured after 12 hrs by Western blot analysis. The assay is classed as cell-based. Conditions: dose 10-25 µM. The procedure, abridged:
as §2

For assay [9] the target is unchanged. Kind of assay: Inhibition of STAT3 in human SB-590885-sensitive 451Lu cells assessed as reduction in PAX3 expression measured after 12 hrs by Western blot analysis. As to conditions: dose 10-25 µM. The procedure, abridged:
as §2

Assay [10] has the same target. Kind of assay: Inhibition of STAT3 in human SB-590885-resistant 451Lu cells assessed as reduction in PAX3 expression measured after 12 hrs by Western blot analysis. As to conditions: dose 10-25 µM. The procedure, abridged: as §2
The target is the same in assay [11]. Kind of assay: Inhibition of STAT3 phosphorylation at Y705 residue in human SB-590885-sensitive 451Lu cells measured after 12 hrs by Western blot analysis. As to conditions: dose 10-25 µM. The procedure, abridged: as §2
The target is the same in assay [12]. The assay can be described thus: Inhibition of STAT3 in human SB-590885-sensitive MEL1617 cells assessed as reduction in PAX3 expression at 10 to 25 uM measured after 12 hrs by Western blot analysis. The assay is classed as cell-based. As to conditions: dose 10-25 µM. The procedure, abridged: as §2
Assay [13] shares this target. The assay can be described thus: Inhibition of STAT3 phosphorylation at S727 residue in human SB-590885-sensitive MEL1617 cells at 10 to 25 uM measured after 12 hrs by Western blot analysis. The assay is classed as cell-based. Conditions: dose 10-25 µM. Put shortly:
as §2

Assay [14] has the same target. The assay can be described thus: Inhibition of STAT3 phosphorylation at S727 residue in human SB-590885-resistant MEL1617 cells at 10 to 25 uM measured after 12 hrs by Western blot analysis. The assay is classed as cell-based. Conditions: dose 10-25 µM. The procedure, abridged: as §2
The subject of another assay is HFF. The assay can be described thus: Cytotoxicity against HFF assessed as inhibition of cell proliferation by MTS assay. The assay is classed as cell-based, Homo sapiens. Conditions: Homo sapiens, HFF; read-out: IC50.
Another assay concerns A-375. The assay can be described thus: Cytotoxicity against human A-375 cells assessed as inhibition of cell proliferation measured after 48 hrs by MTS assay. Conditions: A-375, 48 h. The assay is classed as functional, cell-based. The procedure, abridged: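 Cells were exposed to a dose range of inhibitor for 48 h, and viability was read by MTS assay in triplicate. GI50 was taken as the concentration giving 50% growth inhibition, averaged from three independent experiments. A375 was cultured in RPMI-1640 with Glutamax. A549 and NCI-H157 were kept in RPMI-1640, and MIA PaCa-2 and U87-MG in DMEM.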

Another assay relates to MCF-10A. The assay can be described thus: Cytotoxicity against human MCF-10A cells assessed as inhibition of cell proliferation by MTS assay. Type of assay: cell-based. As to conditions: Homo sapiens, MCF-10A; read-out: IC50.

T1 sequence (P40763 whole entry): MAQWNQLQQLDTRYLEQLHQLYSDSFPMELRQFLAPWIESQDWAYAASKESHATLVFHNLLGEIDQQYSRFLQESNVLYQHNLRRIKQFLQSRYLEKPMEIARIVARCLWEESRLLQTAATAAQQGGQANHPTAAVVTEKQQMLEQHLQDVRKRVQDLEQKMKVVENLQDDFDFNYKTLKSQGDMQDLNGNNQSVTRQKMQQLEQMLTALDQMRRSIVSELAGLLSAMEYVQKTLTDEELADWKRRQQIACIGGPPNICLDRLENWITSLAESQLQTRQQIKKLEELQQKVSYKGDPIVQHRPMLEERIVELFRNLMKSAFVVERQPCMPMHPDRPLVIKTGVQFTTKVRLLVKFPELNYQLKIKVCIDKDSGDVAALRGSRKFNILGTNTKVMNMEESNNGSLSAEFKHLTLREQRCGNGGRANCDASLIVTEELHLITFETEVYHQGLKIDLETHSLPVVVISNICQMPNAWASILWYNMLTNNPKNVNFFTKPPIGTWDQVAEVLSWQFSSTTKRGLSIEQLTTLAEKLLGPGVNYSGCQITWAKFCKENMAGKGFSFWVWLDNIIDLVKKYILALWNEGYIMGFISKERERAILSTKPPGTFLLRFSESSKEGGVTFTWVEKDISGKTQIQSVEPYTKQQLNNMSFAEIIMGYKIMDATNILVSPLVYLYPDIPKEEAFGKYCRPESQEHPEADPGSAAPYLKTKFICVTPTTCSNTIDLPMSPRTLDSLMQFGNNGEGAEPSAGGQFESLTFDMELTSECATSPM

On to `C=CCn1c(SCC(=O)Nc2ccc(/C(C)=N\O)cc2)nnc1-c1cc(-c2ccc(OC)cc2)nc2ccccc12`, for which the inhibition of growth at 10 µM was found to be 81% in the assay with RPMI-8226; 100% in the assay on HL-60(TB); 81% in the assay with MOLT-4; 100% with T47D; 81% in the assay with CCRF-CEM; 81% in the assay on K562. Besides, the “growth inhibition (GI)” value in the assay with COLO 205, in the assay on A549 and in the assay on NCI-H522 was “Active” in each case.

As to `COc1ccc(-c2cc(-c3nnc(SCC(=O)Nc4ccc(/C(C)=N\O)cc4)n3-c3ccccc3)c3cc(OC)ccc3n2)cc1`, the inhibition result in assay [1], in [2], in assay [5], in assay [6], in assay [7] and in assay [8] was “inactive” each time. For the same molecule, the inhibition entry in assay [9], in [10], in [11], in [12], in [13] and in assay [14] was “inactive” each time. Also, the figures for the Drug metabolism in [3] and in assay [4] were 15% and 30%, respectively.

The IC50 is the concentration at which inhibition is half-maximal. For `O=C(Nc1nnc(-c2ccco2)o1)c1cc(-c2ccccc2)nc2ccccc12`, the IC50 worked out at 72.2 µM in the assay with HFF, 16.2 µM with A-375 and 33.4 µM in the assay with MCF-10A.
